Tests used:
[1] = test system: MCF7; assay: Growth inhibition of human MCF7 cells after 48 hrs by sulforhodamine B assay; type: functional
Method in brief: (§1)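 Cells in 96-well plates were exposed for 48 h at 37 °C in 5% CO2 to compounds at 0.25, 2.5, 25 and […] in DMSO/RPMI. Doxorubicin was the positive control at […]. Cells were then fixed with 50% trichloroacetic acid and stained with sulforhodamine B, with protein read at 540 nm. TGI (the concentration where T = T0) was taken by non-linear regression of each cell line's concentration-response curve.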

[2] = test system: 786-0; assay: Growth inhibition of human 786-0 cells after 48 hrs by sulforhodamine B assay; type: functional; method in brief: as §1
[3] = test system: NCI-H460; assay: Growth inhibition of human NCI-H460 cells after 48 hrs by sulforhodamine B assay; type: functional; method in brief: as §1
[4] = test system: OVCAR-3; assay: Growth inhibition of human OVCAR3 cells after 48 hrs by sulforhodamine B assay; type: functional; method in brief: as §1
[5] = Growth inhibition of human NCI/ADR cells after 48 hrs by sulforhodamine B assay; type: functional; method in brief: as §1
[6] = test system: HT-29; assay: Growth inhibition of human HT-29 cells after 48 hrs by sulforhodamine B assay; type: functional; method in brief: as §1
[7] = Growth inhibition of human HaCaT cells after 48 hrs by sulforhodamine B assay; type: cell-based; method in brief: as §1
[8] = test system: U-251; assay: Growth inhibition of human U251 cells after 48 hrs by sulforhodamine B assay; type: functional; method in brief: as §1

SMILES	GI [1] [µM]	GI [2] [µM]	GI [3] [µM]	GI [4] [µM]	GI [5] [µM]	GI [6] [µM]	TGI at 48 h [7] [µM]	GI [8] [µM]
O=C1C=COC(/C=C/c2ccccc2)C1 (stereo unspecified)	152.6	138.2	82.4	58.2	105.3	123.6	126	121.8
O=C1C=COC(/C=C/c2ccc(C(F)(F)F)cc2)C1 (stereo unspecified)	41.2	39.6	95.6	58.2	51.6	33.3	123	38.6
COc1ccc(/C=C/C2CC(=O)C=CO2)cc1 (stereo unspecified)	155.5	191.5	149.4	87.4	239.3	203.9	144	151.9
COc1ccc(/C=C/C2CC(=O)C=CO2)cc1OC (stereo unspecified)	130.2	145.1	89.6	74.3	145.8	123.2	134	86.9
COc1cc(/C=C/C2CC(=O)C=CO2)cc(OC)c1OC (stereo unspecified)	149.4	125	127.3	85.4	223.2	134.5	155	101.8
O=C1C=COC(/C=C/c2ccc3c(c2)OCO3)C1 (stereo unspecified)	81.4	104.1	147.4	101.7	186.8	126.9	145	77
O=c1ccoc(/C=C/c2ccccc2)c1	691.1	409.9	508.5	545.5	514.2	344.1	711	285.4
COc1ccc(/C=C/c2cc(=O)cco2)cc1	395.9	376.8	606.1	327.9	309.9	379.2	710	278.4
COc1ccc(/C=C/c2cc(=O)cco2)cc1OC	953.6	635.4	545.5	540.2	407.9	806.7	690	338.9
COc1ccc(C2CC(=O)C=CO2)cc1 (stereo unspecified)	172.9	197	192.8	248.6	419.6	203.4	264	226.1
COc1ccc(-c2cc(=O)cco2)cc1	>1236.3	>1236.3	>1236.3	>1236.3	>1236.3	>1236.3	> 1240	>1236.3
COc1ccc(C2CC(=O)C(Br)=CO2)cc1 (stereo unspecified)	42.2	33.4	117.7	113.5	52.9	69	164	46.4
COc1ccc(C2CC(=O)C(I)=CO2)cc1 (stereo unspecified)	43.2	27	74.6	38.2	39.7	24.4	53.3	24.4
O=C1C=CCC(/C=C/c2ccccc2)N1 (stereo unspecified)	607.4	>1254.8	928.5	>1254.8	966.6	1195.8	> 1250	797.6
O=C1C=CCC(/C=C/c2ccccc2C(F)(F)F)N1 (stereo unspecified)	120.2	123.4	194.7	329.3	40.6	195.4	249	69.9
O=C1C=CCC(/C=C/c2ccc(C(F)(F)F)cc2)N1 (stereo unspecified)	149.5	127.8	150.4	126	71.8	139.2	174	130.3

SMILES	GI [1] [µM]	GI [2] [µM]	GI [3] [µM]	GI [4] [µM]	GI [5] [µM]	GI [6] [µM]	TGI at 48 h [7] [µM]	GI [8] [µM]
COc1ccc(/C=C/C2CC=CC(=O)N2)cc1 (stereo unspecified)	>1090.4	>1090.4	>1090.4	786.8	841.7	>1090.4	> 1090	981.3
COc1ccc(/C=C/C2CC=CC(=O)N2)c(OC)c1 (stereo unspecified)	>964.1	>964.1	>964.1	>964.1	>964.1	>964.1	> 964	>964.1
COc1ccc(/C=C/C2CC=CC(=O)N2)cc1OC (stereo unspecified)	>964.1	>964.1	>964.1	>964.1	>964.1	>964.1	> 964	>964.1
COc1cc(/C=C/C2CC=CC(=O)N2)cc(OC)c1 (stereo unspecified)	146.4	173.4	145.5	232.1	203.2	196.6	212	169.9
COc1cc(/C=C/C2CC=CC(=O)N2)cc(OC)c1OC (stereo unspecified)	>864.1	>864.1	>864.1	>864.1	>864.1	>864.1	> 864	>864.1
COc1cc(OC)c(OC)cc1/C=C/C1CC=CC(=O)N1 (stereo unspecified)	>864.1	>864.1	>864.1	>864.1	>864.1	>864.1	> 864	>864.1
O=C1C=CCC(/C=C/c2ccccc2C(F)(F)F)O1 (racemic)	50.4	52.3	241.5	295.6	75.5	71.7	82.7	43.4
O=C1C=CCC(/C=C/c2ccc(C(F)(F)F)cc2)O1 (racemic)	51	44.5	476.9	167.2	54.8	36.2	69.7	36.8
COc1ccc(/C=C/C2CC=CC(=O)O2)cc1 (racemic)	25.5	21.6	28.3	61.5	17.3	33.7	58.8	20.6
COc1ccc(/C=C/C2CC=CC(=O)O2)c(OC)c1 (racemic)	5.4	4.1	6	5.6	8.8	6.6	15.8	4.6
COc1ccc(/C=C/C2CC=CC(=O)O2)cc1OC (racemic)	7.8	10.9	14.6	16.8	11.6	17.2	63	23.9
COc1cc(/C=C/C2CC=CC(=O)O2)cc(OC)c1 (racemic)	9.5	10.6	9	19.1	8.9	8.2	8.8	8.1
COc1cc(/C=C/C2CC=CC(=O)O2)cc(OC)c1OC (racemic)	15.3	18.5	28.8	44.9	35.1	18.8	21.6	25.1
COc1cc(OC)c(OC)cc1/C=C/C1CC=CC(=O)O1 (racemic)	3.8	6	9.8	7.2	9.4	15.9	46.9	11.5
COc1cccc2c1C(=O)c1c(O)c3c(c(O)c1C2=O)C[C@@](O)(C(=O)CO)C[C@@H]3O[C@H]1C[C@H](N)[C@H](O)[C@H](C)O1 [DOXORUBICIN]	3.7	2.1	1.3	6.3	13.5	13.9	0.8	2.4
O=C1C=CC[C@H](/C=C/c2ccccc2)O1 [GONIOTHALAMIN]	12.7	14.8	13.6	14.2	8	13.9	27.7	13.7

Source: ChEMBL document CHEMBL2034868, “Synthesis of methoxylated goniothalamin, aza-goniothalamin and γ-pyrones and their in vitro evaluation against human cancer cells” (Bioorg Med Chem, 2012)
